The values that follow come from ChEMBL document CHEMBL4145556, “Carbazole-, Aspidofractinine-, and Aspidocarpamine-Type Alkaloids from Pleiocarpa pycnantha” (J Nat Prod, 2018).

pIC50: −log10 of the molar value.

For one data set, the system named is HEK293. As to the kind of experiment: Cytotoxicity against HEK293 cells assessed as reduction in cell viability by CMFDA dye based fluorescence assay. The conditions noted are these: human. The gist of the method: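 Viability of HEK293/NF-κB-luc cells was tracked with 2.5 μM CMFDA loaded 1 h before seeding at 10^4 cells/well. After overnight incubation, samples were added with 20 ng/mL TNF-α for 5 h. Fluorescence was read after lysis. Duplicate wells, three independent experiments.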

Data set [1] in a line: Inhibition of TNFalpha stimulated NF-kappaB (unknown origin) expressed in HEK293 cells after 5 hrs by luciferase reporter gene based luminescence assay. In kind it is cell-based. The conditions noted are these: Homo sapiens, HEK293, 5 h. In short, it runs like this: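 HEK293/NF-κB-luc cells loaded 1 h with 2.5 μM CMFDA, seeded at 10^4 cells/well and incubated overnight. Samples were added, with TNF-α stimulation at 20 ng/mL for 5 h. After lysis, fluorescence was read, then luciferase luminescence. Luminescence was normalized to each well's fluorescence and IC50 derived. Duplicate wells, three independent experiments.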
In general terms: In a reporter assay the amount or activity of a reporter protein is the signal.

Usually pIC50 stands for the IC50 on a negative log10 scale, so that one unit is a factor of ten. Low readings indicate a high IC50, high ones a low IC50. Turning to `C[C@H]1NCCc2c1cc1c([nH]c3ccccc31)c2CO`, in the data set on HEK293, the Activity entry was “Non-Toxic”. Moreover, the pIC50 in data set [1] was less than 4.30.

Take `O=c1cc(-c2ccc(Br)cc2)oc2ccccc12`: the Activity entry with HEK293 is given as “Non-Toxic”.

As to `COC(=O)[C@@H]1C[C@@]23CCCN4CC[C@@]5(c6ccccc6N(C)[C@]15CC2)[C@@H]43`, in the data set with HEK293, the Activity result is given as “Non-Toxic”. In data set [1], this molecule had a pIC50 of 5.06.

Regarding `C=C1C(=O)O[C@@H]2C3O[C@]3(C)CC/C=C(\C)CC[C@@H]12` (stereo partly drawn), the Activity result with HEK293 is recorded as “Non-Toxic”. In data set [1], this molecule gave a pIC50 of 6.40.

Turning to `C/C=C1/COC(=O)[C@@H]2[C@H]1C[C@@H]1NCCc3c1n2c1ccccc31`, in the data set with HEK293, the Activity entry is recorded as “Non-Toxic”. Also, in data set [1], the pIC50 is 5.03.

For the molecule `C/C=C1/C[N@+]2(C)C3Cc4c([nH]c5ccc(O)cc45)[C@@H]2C[C@H]1[C@@H]3CO`, in the data set with HEK293, the Activity result is “Non-Toxic”. Also, the pIC50 in data set [1] is less than 4.30.

As to `COC(=O)c1nccc2c1[nH]c1ccccc12`, the Activity result in the data set with HEK293 is “Non-Toxic”. The same molecule had a pIC50 in data set [1] of less than 4.30.
